# Data taken from ChEMBL document CHEMBL1671683, “Activity of linezolid in an in vitro pharmacokinetic-pharmacodynamic model using different dosages and Staphylococcus aureus and Enterococcus faecalis strains with and without a hypermutator phenotype” (Antimicrob Agents Chemother, 2010).
# Key:
# [1] = test system: Staphylococcus aureus subsp. aureus RN4220; assay: AUBC (0 to 24 hrs) in Staphylococcus aureus RN4220 in two-compartment pharmacokinetic/pharmacodynamic model at 600 mg, bid administered as 0.5 hr infusion for 2 days; assay type: functional
# Procedure, shortened: (§1)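 Hollow-fibre two-compartment model in cation-adjusted, protein-free MH broth at 37°C. Human total-plasma linezolid profile simulated as 0.5-h infusion every 12 h for 48 h. Concentrated 18-h culture injected into the peripheral compartment 3 h before first sample, giving about 10^8 (E. faecalis) or 10^9 (S. aureus) CFU/ml. Viable counts by dilution plating over 0–24 h. Area indices calculated versus growth control curve. Duplicate runs.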
# [2] = test system: Enterococcus faecalis; assay: Bactericidal activity against 12 hrs peripheral compartment culture samples of Enterococcus faecalis Ef1497 in two-compartment pharmacokinetic/pharmacodynamic model assessed as effect on bacterial count at 600 mg, bid administered as 0.5 hr infusion; assay type: functional
# Procedure, shortened: (§2)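 Two-compartment hollow-fibre model in cation-adjusted, protein-free MH broth, 37°C. Linezolid given as simulated 0.5-h infusion twice daily. Inoculum grown 18 h, concentrated 50-fold and placed in the peripheral compartment 3 h before t0. Peripheral samples at set times counted by dilution plating. First 10-fold dilution not plated, limiting detection to 2–3 log10 CFU/ml. Δlog CFU/ml taken from t0 count. Duplicates.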
# [3] = test system: Enterococcus faecalis; assay: Bactericidal activity against 12 hrs peripheral compartment culture samples of Enterococcus faecalis Ef1497 MutM3 in two-compartment pharmacokinetic/pharmacodynamic model assessed as effect on bacterial count at 200 mg, bid administered as 0.5 hr infusion; assay type: functional; procedure, shortened: as §2
# [4] = Tmax in two-compartment pharmacokinetic/pharmacodynamic model at 600 mg, bid administered as 0.5 hr infusion over 24 hrs; assay type: ADME, organism-based; conditions: iv
# [5] = Total clearance in two-compartment pharmacokinetic/pharmacodynamic model at 800 mg, bid administered as 0.5 hr infusion over 24 hrs; assay type: ADME, organism-based; conditions: in vivo, iv
# [6] = test system: Enterococcus faecalis; assay: Bactericidal activity against 13 hrs peripheral compartment culture samples of Enterococcus faecalis Ef1497 MutM3 in two-compartment pharmacokinetic/pharmacodynamic model assessed as effect on bacterial count at 600 mg, bid administered as 0.5 hr infusion; assay type: functional
# Procedure, shortened: (§3)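 An 18-h culture concentrated 50-fold was injected into the peripheral compartment 3 h pre-sampling (~10^8 CFU/ml E. faecalis, 10^9 S. aureus). Counts came from dilution plating (detection limit 2–3 log10 CFU/ml), expressed as Δlog CFU/ml from treatment start. Run in duplicate.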
# [7] = test system: Staphylococcus aureus; assay: Bactericidal activity against 13 hrs peripheral compartment culture samples of Staphylococcus aureus RN4220 MutS2 in two-compartment pharmacokinetic/pharmacodynamic model assessed as effect on bacterial count at 600 mg, bid administered as 0.5 hr infusion; assay type: functional; procedure, shortened: as §3
# [8] = AUC in healthy human at 600 mg, iv, bid administered as 0.5 hr infusion; assay type: ADME, organism-based; conditions: plasma
# [9] = in vitro; conditions: two-compartment pharmacokinetic/pharmacodynamic model, iv, 200 mg
# [10] = Mean residence time in two-compartment pharmacokinetic/pharmacodynamic model at 800 mg, bid administered as 0.5 hrs infusion; assay type: ADME, organism-based; conditions: iv
# [11] = test system: Enterococcus faecalis; assay: Bactericidal activity against 0.5 hrs peripheral compartment culture samples of Enterococcus faecalis ATCC 29212 in two-compartment pharmacokinetic/pharmacodynamic model assessed as effect on bacterial count at 600 mg, bid administered as 0.5 hr infusion; assay type: functional; procedure, shortened: as §2
# [12] = test system: Staphylococcus aureus; assay: Bactericidal activity against 1 hr peripheral compartment culture samples of Staphylococcus aureus RN4220 in two-compartment pharmacokinetic/pharmacodynamic model assessed as effect on bacterial count at 600 mg, bid administered as 0.5 hr infusion; assay type: functional; procedure, shortened: as §2
# [13] = test system: Enterococcus faecalis; assay: Bactericidal activity against 12.5 hrs peripheral compartment culture samples of Enterococcus faecalis Ef1497 in two-compartment pharmacokinetic/pharmacodynamic model assessed as effect on bacterial count at 600 mg, bid administered as 0.5 hr infusion; assay type: functional; procedure, shortened: as §3
# [14] = Cmax in two-compartment pharmacokinetic/pharmacodynamic model at 600 mg, bid administered as 0.5 hrs infusion; assay type: ADME, organism-based; design: dose 600 mg; conditions: iv
# [15] = Residual concentration at the end of the administration interval in two-compartment pharmacokinetic/pharmacodynamic model at 600 mg, bid administered as 0.5 hrs infusion; assay type: ADME; conditions: iv, read-out: Drug uptake
# [16] = in vitro; conditions: two-compartment pharmacokinetic/pharmacodynamic model, iv, 200 mg; remark: listed apart in the source
# [17] = test system: Staphylococcus aureus; assay: Bactericidal activity against 48 hrs peripheral compartment culture samples of Staphylococcus aureus RN4220 MutS2 in two-compartment pharmacokinetic/pharmacodynamic model assessed as effect on bacterial count at 600 mg, bid administered as 0.5 hr infusion; assay type: functional; procedure, shortened: as §3
# [18] = test system: Enterococcus faecalis; assay: AUBC (0 to 24 hrs) in Enterococcus faecalis Ef1497 in two-compartment pharmacokinetic/pharmacodynamic model at 800 mg, bid administered as 0.5 hr infusion for 2 days; assay type: functional; procedure, shortened: as §1
# [19] = test system: Enterococcus faecalis; assay: Bactericidal activity against 14 hrs peripheral compartment culture samples of Enterococcus faecalis Ef1497 in two-compartment pharmacokinetic/pharmacodynamic model assessed as effect on bacterial count at 600 mg, bid administered as 0.5 hr infusion; assay type: functional; procedure, shortened: as §3
# [20] = Total clearance in two-compartment pharmacokinetic/pharmacodynamic model at 600 mg, bid administered as 0.5 hr infusion over 24 hrs; assay type: ADME, organism-based; conditions: in vivo, iv
# [21] = test system: Enterococcus faecalis; assay: T>MIC in Enterococcus faecalis Ef1497 MutM3 in two-compartment pharmacokinetic/pharmacodynamic model at 600 mg, bid administered as 0.5 hr infusion for 2 days; assay type: functional
# [22] = test system: Enterococcus faecalis; assay: Bactericidal activity against 0.5 hrs peripheral compartment culture samples of Enterococcus faecalis ATCC 29212 in two-compartment pharmacokinetic/pharmacodynamic model assessed as effect on bacterial count at 200 mg, bid administered as 0.5 hr infusion; assay type: functional; procedure, shortened: as §2
# [23] = test system: Staphylococcus aureus; assay: Bactericidal activity against 24 hrs peripheral compartment culture samples of Staphylococcus aureus RN4220 MutS2 in two-compartment pharmacokinetic/pharmacodynamic model assessed as effect on bacterial count at 600 mg, bid administered as 0.5 hr infusion; assay type: functional; procedure, shortened: as §3
# [24] = test system: Enterococcus faecalis; assay: ABBC (0 to 24 hrs) in Enterococcus faecalis ATCC 29212 in two-compartment pharmacokinetic/pharmacodynamic model at 600 mg, bid administered as 0.5 hr infusion for 2 days; assay type: functional; procedure, shortened: as §1
# [25] = in vitro; conditions: two-compartment pharmacokinetic/pharmacodynamic model, iv, 600 mg
# [26] = test system: Staphylococcus aureus; assay: Bactericidal activity against 0.5 hrs peripheral compartment culture samples of Staphylococcus aureus RN4220 in two-compartment pharmacokinetic/pharmacodynamic model assessed as effect on bacterial count at 600 mg, bid administered as 0.5 hr infusion; assay type: functional; procedure, shortened: as §2
# [27] = test system: Enterococcus faecalis; assay: Bactericidal activity against 2 hrs peripheral compartment culture samples of Enterococcus faecalis ATCC 29212 in two-compartment pharmacokinetic/pharmacodynamic model assessed as effect on bacterial count at 200 mg, bid administered as 0.5 hr infusion; assay type: functional; procedure, shortened: as §3
# [28] = test system: Staphylococcus aureus; assay: Bactericidal activity against 12.5 hrs peripheral compartment culture samples of Staphylococcus aureus RN4220 MutS2 in two-compartment pharmacokinetic/pharmacodynamic model assessed as effect on bacterial count at 600 mg, bid administered as 0.5 hr infusion; assay type: functional; procedure, shortened: as §3
# [29] = Apparent volume of distribution in two-compartment pharmacokinetic/pharmacodynamic model at 400 mg, bid administered as 0.5 hrs infusion; assay type: ADME, organism-based; conditions: iv
structure (smiles),measurement,setting,value
CC(=O)NC[C@H]1CN(c2ccc(N3CCOCC3)c(F)c2)C(=O)O1 [LINEZOLID],AUBC,[1],229.4 log10CFU/ml.hr
same,log10CFU/ml,[2],-0.12
same,log10CFU/ml,[3],0.29
same,Tmax,[4],0.5 h
same,clearance,[5],228 mL/min
same,log10CFU/ml,[6],0.25
same,log10CFU/ml,[7],-0.81
same,AUC at 0.5 h,[8],88100 ng·h/mL
same,half-life,[9],6.27 h
same,MRT,[10],6.55 h
same,log10CFU/ml,[11],0.04
same,log10CFU/ml,[12],-0.07
same,log10CFU/ml,[13],-0.14
same,Cmax,[14],13400 ng/mL
same,concentration at 0.5 h,[15],1170 ng/mL
same,half-life at 0.5 h,[16],6.72 h
same,log10CFU/ml,[17],0.74
same,AUBC,[18],210.5 log10CFU/ml.hr
same,log10CFU/ml,[19],0.13
same,clearance,[20],215 mL/min
same,fT>MIC,[21],0%
same,log10CFU/ml,[22],-0.08
same,log10CFU/ml,[23],0.52
same,ABBC,[24],1.32 log10CFU/ml.hr
same,half-life at 0.5 h,[25],6.54 h
same,log10CFU/ml,[26],-0.04
same,log10CFU/ml,[27],0.09
same,log10CFU/ml,[28],-0.06
same,Vd,[29],130 L
